Experimental data published in ChEMBL document CHEMBL1152325, “Antioxidant and anticholinesterase activity evaluation of ent-kaurane diterpenoids from Sideritis arguta” (J Nat Prod, 2009).
pIC50: −log10 of the molar value.

Columns and labels:
[1] = test system: Radical scavenging activity; assay: Antioxidant activity assessed as DPPH radical scavenging activity; assay type: functional; conditions: for pIC50: read-out: IC50
Summary of the method: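 DPPH free-radical scavenging by the Blois method on extracts and diterpenoids. Tested at four concentrations in triplicate analyses, given as mean ± SD. Results expressed as IC50 (µg/mL).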

[2] = Antioxidant activity against beta-carotene and linoleic acid assessed as inhibition of bleaching of beta-carotene; assay type: functional; conditions: for pIC50: read-out: IC50
Summary of the method: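 β-Carotene–linoleic acid model system on extracts and isolated diterpenoids. Bleaching inhibition was measured at four concentrations in triplicate, reported as mean ± SD. IC50 in µg/mL.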

[3] = Antioxidant activity assessed as superoxide radical scavenging activity by phenazin methosulphate-NADH-NBT assay; assay type: functional; conditions: for pIC50: read-out: IC50
Summary of the method: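 Superoxide-anion scavenging by the NADH-PMS-NBT method after Liu et al. Extracts and diterpenoids were tested at four concentrations in triplicate, as mean ± SD. IC50 reported in µg/mL.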

Cholinesterase = Cholinesterase (Homo sapiens, UniProt P06276); assay: Inhibition of BChE by spectrophotometry
Cholinesterase, sequence (P06276 whole entry): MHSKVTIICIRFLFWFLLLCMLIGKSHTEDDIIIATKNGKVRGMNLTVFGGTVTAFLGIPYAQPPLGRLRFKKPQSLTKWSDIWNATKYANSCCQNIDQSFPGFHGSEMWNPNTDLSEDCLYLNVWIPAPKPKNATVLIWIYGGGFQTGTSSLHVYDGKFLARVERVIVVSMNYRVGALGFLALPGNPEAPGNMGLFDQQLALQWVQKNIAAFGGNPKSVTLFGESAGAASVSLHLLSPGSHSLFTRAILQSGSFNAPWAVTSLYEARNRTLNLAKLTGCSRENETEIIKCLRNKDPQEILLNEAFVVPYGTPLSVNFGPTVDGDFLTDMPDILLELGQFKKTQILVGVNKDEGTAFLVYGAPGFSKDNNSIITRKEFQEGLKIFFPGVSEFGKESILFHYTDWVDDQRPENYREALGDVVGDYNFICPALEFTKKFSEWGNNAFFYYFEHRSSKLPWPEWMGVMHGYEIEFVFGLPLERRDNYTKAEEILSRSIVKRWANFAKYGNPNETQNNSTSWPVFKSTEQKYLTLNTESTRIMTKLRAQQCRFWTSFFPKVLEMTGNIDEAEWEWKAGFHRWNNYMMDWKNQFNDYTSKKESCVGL

Acetylcholinesterase = Acetylcholinesterase (Homo sapiens, UniProt P22303); assay: Inhibition of AChE by spectrophotometry; conditions: for pIC50: read-out: IC50
Acetylcholinesterase, sequence (P22303 whole entry): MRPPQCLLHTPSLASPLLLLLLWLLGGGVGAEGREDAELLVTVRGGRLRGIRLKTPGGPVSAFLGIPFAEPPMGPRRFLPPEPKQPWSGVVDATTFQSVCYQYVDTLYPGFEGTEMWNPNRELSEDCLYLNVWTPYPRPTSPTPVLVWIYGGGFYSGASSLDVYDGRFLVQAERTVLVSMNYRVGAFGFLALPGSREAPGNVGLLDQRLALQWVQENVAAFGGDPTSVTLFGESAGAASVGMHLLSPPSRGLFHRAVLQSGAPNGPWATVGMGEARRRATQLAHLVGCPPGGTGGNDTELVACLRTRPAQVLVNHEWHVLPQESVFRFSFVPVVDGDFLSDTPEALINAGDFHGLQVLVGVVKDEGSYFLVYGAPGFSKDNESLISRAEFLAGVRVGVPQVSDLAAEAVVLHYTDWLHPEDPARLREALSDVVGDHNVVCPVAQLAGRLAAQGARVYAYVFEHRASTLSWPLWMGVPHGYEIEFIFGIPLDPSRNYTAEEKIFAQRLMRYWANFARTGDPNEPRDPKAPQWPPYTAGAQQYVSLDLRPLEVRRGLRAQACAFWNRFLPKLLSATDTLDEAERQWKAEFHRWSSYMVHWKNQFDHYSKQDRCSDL

Molecule	IC50 [1]	IC50 [2]	pIC50 [3]	pIC50 [1]	pIC50 [2]	pIC50 (Cholinesterase)	IC50 (Acetylcholinesterase)	pIC50 (Acetylcholinesterase)	IC50 [3]
COc1ccc(O)c(C(C)(C)C)c1.COc1ccc(O)cc1C(C)(C)C [BUTYLATED HYDROXYANISOLE]	5.88 µg/mL	1.5 µg/mL	4.57	–	–	–	–	–	–
CC(=O)OC[C@@]1(C)CCC[C@]2(C)[C@H]1C[C@H](OC(C)=O)[C@@]13C[C@@H](CC[C@@H]21)[C@](C)(O)C3 [DIACETYLDISTANOL]	–	–	< 3.70	< 3.70	< 3.70	3.75	Not Active	–	–
C[C@]1(CO)CCC[C@]2(C)[C@H]1C[C@H](O)[C@@]13C[C@@H](CC[C@@H]21)[C@]1(C)O[C@@H]13 [SIDEROXOL]	–	–	< 3.70	< 3.70	< 3.70	4.60	–	4.84	–
Cc1cc(C(C)(C)C)c(O)c(C(C)(C)C)c1 [BUTYLATED HYDROXYTOLUENE]	66.73 µg/mL	1.3 µg/mL	–	–	–	–	–	–	–
ent-7alpha-acetoxy-15alpha,18-dihydroxykaur-16-ene	–	–	< 3.70	< 3.70	< 3.70	< 3.70	–	< 3.70	–
C=C1C[C@]23C[C@H]1CC[C@H]2[C@]1(C)CCC[C@](C)(CO)[C@@H]1C[C@@H]3O	Not Active	43.1 µg/mL	–	–	–	4.68	–	4.64	Not Active
EUBOL	–	–	< 3.70	< 3.70	< 3.70	4.63	Not Active	–	–
Cc1c(C)c2c(c(C)c1O)CC[C@@](C)(CCC[C@H](C)CCC[C@H](C)CCCC(C)C)O2 [ALPHA-TOCOPHEROL]	12.26 µg/mL	2.1 µg/mL	–	–	–	–	–	–	–
C=C1[C@@H]2CC[C@H]3[C@]4(C)CCC[C@](C)(CO)[C@@H]4C[C@H](O)[C@]3(C2)[C@@H]1O [EUBOTRIOL]	–	–	< 3.70	< 3.70	< 3.70	4.01	Not Active	–	–
